Activity calls are given as the source filed them. The calls are words filed in the database; no cut-off is given here.
Key:
Trypanosoma brucei [1] = assay: Minimum concentration producing complete lysis of all trypanosomes within 30 min at 37 degrees C in vitro; type: functional
How it was run: (§1)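 T. brucei EATRO 110 bloodstream forms from infected rat or mouse blood, 1.5-2 × 10^7/mL in 1:1 phosphate-buffered saline-glucose and MEM, held on ice and used within 8 h. At 37 °C, turbidity was followed at 750 nm. Compound was added at 5–1000 μM final, with Me2SO ≤1% v/v. Phase microscopy scored lysis at 5, 10 and 30 min. MLC is the lowest concentration lysing all within 30 min. Near-MLC concentrations were repeated on 2–3 harvests.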

Mus musculus [2] = assay: Maximum tolerated (nonfatal) intraperitoneal dose tested in mice infected with Trypanosoma brucei.
Mus musculus [3] = assay: Maximum tolerated (nonfatal) intraperitoneal dose tested in mice infected with Trypanosoma brucei.; type: functional
How it was run: (§2)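 Female Swiss-Webster mice (20-25 g) infected ip with 5×10^4 T. brucei EATRO 110 in freshly drawn infected mouse blood diluted with minimum essential medium. Groups of five mice received compound ip 4-6 h post-infection, as a milled suspension in saline with 0.25% methylcellulose or as a saline solution. A dose was scored toxic if mean survival was <90% of untreated controls or deaths occurred within 72 h; the compound was then retested at a lower dose.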

Trypanosoma brucei [4] = assay: Minimum concentration producing complete lysis of all trypanosomes within 30 min at 37 degrees C in vitro in the presence of bovine serum albumin.; type: functional, organism-based
How it was run: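 Trypanolysis of T. brucei EATRO 110 bloodstream forms (1.5-2 × 10^7/mL, 1:1 phosphate-buffered saline-glucose/MEM) with 0.3% bovine serum albumin added to the suspending medium, 37 °C. Compound was added at 5–1000 μM final with Me2SO ≤1% v/v. Turbidity was read at 750 nm and lysis checked microscopically at 5, 10 and 30 min. MLC is the lowest concentration giving complete lysis within 30 min.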

Mus musculus [5] = assay: Maximum tolerated (nonfatal) intraperitoneal dose tested in mice infected with Trypanosoma brucei; type: functional; how it was run: as §2
Trypanosoma brucei [6] = assay: Minimum concentration producing complete lysis of all trypanosomes within 30 min at 37 degrees C in vitro; IA is Inactive at 5 uM; type: functional, organism-based; how it was run: as §1

Structure (SMILES) | Min lytic concentration (Trypanosoma brucei [1]) | Max dose (Mus musculus [2]) | Max dose (Mus musculus [3]) | Concentration (Trypanosoma brucei [4]) | Max dose (Mus musculus [5]) | Min lytic concentration (Trypanosoma brucei [6])
C=CCNc1sc2c(C)c(O)c3ccccc3c2[n+]1CC=C.[Cl-] | 20 µM | 400 mg/kg | – | – | – | –
CNc1nc2c(s1)c(C)c(O)c1ccccc12.Cl | 30 µM | – | 100 mg/kg | – | – | –
Cc1c(O)c2ccccc2c2c1sc(NCCO)[n+]2C.[Cl-] | 100 µM | 100 mg/kg | – | – | – | –
Cc1c(O)c2ccccc2c2c1sc(NC1CCCCC1)[n+]2CCO.[Cl-] | 20 µM | 400 mg/kg | – | – | – | –
Cc1c(O)c2ccccc2c2c1sc(NCCCN(CCO)CCO)[n+]2C.[Cl-] | 100 µM | 50 mg/kg | – | 200 µM | – | –
Cc1c(O)c2ccccc2c2c1sc(NCC(C)C)[n+]2CC(C)C.[Cl-] | 10 µM | 200 mg/kg | – | – | – | –
Cc1c(O)c2ccccc2c2nc(N)sc12.Cl | 100 µM | – | 50 mg/kg | – | – | –
Cc1c(O)c2ccccc2c2c1sc(Nc1ccccc1)[n+]2CCO.[Cl-] | >5 µM | 400 mg/kg | – | – | – | –
COc1ccc(Nc2nc3c(s2)c(C)c(O)c2ccccc23)cc1.Cl | 10 µM | – | 400 mg/kg | – | – | –
CCNc1sc2c(C)c(O)c3ccccc3c2[n+]1CC.[Cl-] | 50 µM | 200 mg/kg | – | 200 µM | – | –
Cc1c(O)c2ccccc2c2c1sc1[n+]2CCN1.[Cl-] | 30 µM | 200 mg/kg | – | – | – | –
Cc1c(O)c2ccccc2c2nc(Nc3ccccc3)sc12.Cl | 20 µM | 200 mg/kg | – | – | – | –
CCCCNc1sc2c(C)c(O)c3ccccc3c2[n+]1CCCC.[Cl-] | 10 µM | 400 mg/kg | – | 100 µM | – | –
COCCNc1sc2c(C)c(O)c3ccccc3c2[n+]1C.[Cl-] | 50 µM | 50 mg/kg | – | – | – | –
Cc1c(O)c2ccccc2c2c1sc(NCCCN1CCN(C)CC1)[n+]2C.Cl.[Cl-] | 100 µM | 100 mg/kg | – | 100 µM | – | –
CCCCCCNc1sc2c(C)c(O)c3ccccc3c2[n+]1CCCCCC.[Cl-] | >10 µM | 200 mg/kg | – | – | – | –
CNc1sc2c(C)c(O)c3ccccc3c2[n+]1C.[Cl-] | 100 µM | 50 mg/kg | – | – | – | –
CCCCCCCCNc1sc2c(C)c(O)c3ccccc3c2[n+]1C.[Cl-] | 10 µM | 200 mg/kg | – | – | – | –
C=CCNc1nc2c(s1)c(C)c(O)c1ccccc12.Cl | 20 µM | 200 mg/kg | – | – | – | –
Cl.Nc1nc2c(cc(O)c3ccccc32)s1 | >500 µM | – | – | – | 100 mg/kg | –
CCCNc1sc2c(C)c(O)c3ccccc3c2[n+]1CCC.[Cl-] | 30 µM | 400 mg/kg | – | – | – | –
Cc1c(O)c2ccccc2c2c1sc1[n+]2CCCN1.[Cl-] | >100 µM | 200 mg/kg | – | – | – | –
Nc1nc(N)nc(Nc2ccc([As]3SCC(CO)S3)cc2)n1 (configuration not stated) [MELARSOPROL] | 100 µM | – | – | – | – | –
Cc1c(O)c2ccccc2c2c1sc(Nc1ccccc1)[n+]2C.[Cl-] | 10 µM | 200 mg/kg | – | – | – | –
Cc1c(O)c2ccccc2c2c1sc(NCCc1ccccc1)[n+]2C.[Cl-] | 10 µM | 400 mg/kg | – | – | – | –
CCCCNc1sc2c(C)c(O)c3ccccc3c2[n+]1C.[Cl-] | 10 µM | 200 mg/kg | – | – | – | –
CC(=O)c1cccc(Nc2sc3c(C)c(O)c4ccccc4c3[n+]2C)c1 | – | 200 mg/kg | – | – | – | inactive

Source: ChEMBL document CHEMBL1122070, “Potential antitrypanosomal agents. 1,N2-Disubstituted 2-amino-5-hydroxy-4-methylnaphtho[1,2-d]thiazolium salts and related compounds” (1982)
